Measured values: PubChem BioAssay AID449754 (Broad Institute, 2010)
Inconclusive results are not listed. Active and inactive are the calls of the source.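 How the source made its calls: active means compounds whose fitted caspase activation AC50 is no more than tenfold above the top tested dose; inconclusive means flat fit with 30 to 70% activity, or a failed fit; inactive means the rest.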

test system: MEF Bax/Bak KO A1-BIM, caspase-Glo luminescence, 3 h; experiment: caspase activation in Bax/Bak-deficient MEFs, dose response, counter-screen for A1 inhibitor project, cell-based, Bax-Bak knockout MEF, A1-2A-BIM, luminescence (AID 449754);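 further: counterscreen where caspase activation signals off-target toxicity not A1 inhibition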
Outline: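 Signal – CaspaseGlo luminescence · Assay system – A1-2A-BIM MEFs lacking Bax and Bak · Quantity – 2500 cells/well · Compound – 100 nL pinned compound per well · Times – 37 °C compound 3 h, cooling 30 min, reagent 1 h · Buffer or medium – RPMI-1640, 10% FBS · Read-out basis – caspase activity from luminescent signal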

SMILES	AC50
CCc1ccc(NC(=O)c2nc(S(=O)(=O)Cc3ccccc3)ncc2Cl)cc1	> 35 µM (inactive)
Cc1ccc2nc(N(CCCN(C)C)C(=O)c3ccc(S(=O)(=O)N4CCc5ccccc5C4)cc3)sc2c1	> 35 µM (inactive)
Cc1ccc(CS(=O)(=O)c2ncc(Cl)c(C(=O)Nc3nnc(C(C)C)s3)n2)cc1	> 35 µM (inactive)
COC(=O)[C@@]1(C)CC[C@]2(C)CC[C@@]3(C)C(=CC(=O)C4[C@@]5(C)CC[C@H](O)C(C)(C)[C@@H]5CC[C@]43C)[C@H]2C1 (some centres not stated)	> 35 µM (inactive)
O=C(N=Nc1c(O)[nH]c2ccc([N+](=O)[O-])cc12)c1cc(-c2ccccc2Cl)nc2ccccc12	> 35 µM (inactive)
Clc1ccccc1CN(Cc1ccccc1)c1ncnc2nc[nH]c12	> 35 µM (inactive)
CC(C)N=c1scc(-c2ccco2)n1/N=C/c1ccc(O)c(O)c1	> 35 µM (inactive)
